Assay results: ChEMBL document CHEMBL1155588, “Use of COMPARE analysis to discover functional analogues of bleomycin” (J Nat Prod, 2000)
Activity calls are given as the source filed them. The rule behind the calls is not given here.

How the values were obtained:
[1] = Induction of pSP64 plasmid DNA relaxation by agarose gel electrophoresis in presence of Cu2+
Method in brief: (§1)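 Cell-free cleavage of supercoiled, covalently closed circular pSP64 plasmid DNA, with or without Cu2+. Reactions ran 1 h at 37 °C and were stopped with bromophenol blue in 30% glycerol. Products were resolved on 1% agarose containing 0.7 µg/mL ethidium bromide in Tris-borate-EDTA at 130 V for 3 h and viewed under UV. Forms I, II (nicked) and III (linear) were scored.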

[2] = Induction of supercoiled pSP64 plasmid DNA cleavage assessed as increase in nicked form 2 at 500 nM by agarose gel electrophoresis in presence of Cu2+; method in brief: as §1
[3] = Induction of supercoiled pSP64 plasmid DNA cleavage assessed as increase in linear duplex form 3 at 10 uM by agarose gel electrophoresis; method in brief: as §1
[4] = Induction of supercoiled pSP64 plasmid DNA cleavage assessed as increase in nicked form 2 at 1 uM by agarose gel electrophoresis; method in brief: as §1
[5] = Induction of supercoiled pSP64 plasmid DNA cleavage assessed as increase in linear duplex form 3 by agarose gel electrophoresis; method in brief: as §1
[6] = Induction of supercoiled pSP64 plasmid DNA cleavage assessed as increase in nicked form 2 at 0.25 uM by agarose gel electrophoresis in presence of Cu2+; method in brief: as §1
[7] = Induction of supercoiled pSP64 plasmid DNA cleavage assessed as increase in nicked form 2 at 2.5 uM by agarose gel electrophoresis in presence of Cu2+; method in brief: as §1
[8] = Induction of supercoiled pSP64 plasmid DNA cleavage assessed as increase in nicked form 2 at 10 uM by agarose gel electrophoresis; method in brief: as §1

Activity [1]	Activity [2]	Activity [3]	Activity [4]	Activity [5]	Activity [6]	Activity [7]	Activity [8]	Compound
Dose-dependent effect	> 50%	Active	–	–	–	–	–	Oc1cc(O)c2c(c1)O[C@H](c1ccc(O)c(O)c1)[C@@H](O)C2
Dose-dependent effect	> 50%	Active	–	–	–	–	–	Oc1cc(O)c2c(c1)O[C@@H](c1ccc(O)c(O)c1)[C@@H](O)C2
Dose-dependent effect	–	–	> 50%	inactive	Active	–	–	COc1cc([C@@H]2OC[C@@H]3[C@H]2CO[C@H]3c2cc(OC)c(O)c(OC)c2)cc(OC)c1O
Dose-dependent effect	–	–	–	inactive	–	Active	> 50%	COc1cc(C=O)cc(OC)c1O
